Measurements published in paper PMC12796350 (Scientific Reports, 2025).
Like-named read-outs stand apart in the source and are kept apart here.

Assays:
[1] = test system: HTB-140 (human melanoma) cells; test: MTT cytotoxicity assay, HTB-140; assay type: cell-based; settings: for IC50: 72 h, read-out: IC50 HTB-140; for SI HTB-140 (Selectivity Index): SI = IC50 for normal cell line (HaCaT)/IC50 cancer cell line
How it was run: (§1)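 Cells were seeded in 96-well plates at 1 × 10^4 per well in DMEM with 2% FBS and exposed 72 h to a range of test-compound concentrations. MTT (0.5 mg/mL) was added for 4 h, and formazan was dissolved in 0.04 M HCl/isopropanol. A570 was read relative to untreated control. […] SI = IC50 in HaCaT keratinocytes / IC50 in the cancer line. Mean SD.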

[2] = test system: A549 (human lung adenocarcinoma) cells; test: MTT cytotoxicity assay, A549; assay type: cell-based; settings: for IC50: read-out: IC50 A549; for SI A549 (Selectivity Index): SI = IC50 for normal cell line (HaCaT)/IC50 cancer cell line
How it was run: as §1

[3] = test system: HaCaT (immortalized human keratinocytes); test: MTT cytotoxicity assay, HaCaT normal cells; assay type: cell-based; settings: 72 h, read-out: IC50 HaCaT (normal cells)
[4] = test system: interleukin-6 (IL-6) release, SW620 cells; test: IL-6 level by ELISA, SW620; assay type: cell-based, human; settings: SW620, IC50 dose, 72 h
How it was run: (§2)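 Cells were seeded at 1 × 10^4 per well in DMEM with 2% FBS and exposed to test compound for 72 h. IL-6 in the culture supernatant was measured with a commercial ELISA kit and compared with untreated control. Data are mean ± SD from three independent experiments, each run in triplicate, compared by Student's t-test.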

[5] = test system: A549 cells; test: Apoptosis, Annexin V-FITC/7-AAD flow cytometry, A549; assay type: cell-based, human; settings: for cells in late apoptosis or necrosis: A549, IC50 concentration, 72 h
How it was run: (§3)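 Human HTB-140, A549, HeLa, SW620 or HaCaT cells were grown in DMEM with 2% FBS at 1 × 10^4 cells per well and preincubated 72 h with test compound. Camptothecin, 4 µM for 4 h, served as the positive control. Cells were dual-stained with Annexin V-FITC and 7-AAD, and 10,000 cells were analysed by flow cytometry. Annexin+/7-AAD− cells counted as early apoptotic; Annexin+/7-AAD+ as late apoptotic or necrotic.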

[6] = test system: SW620 (human colorectal cancer) cells; test: MTT cytotoxicity assay, SW620; assay type: cell-based; settings: for SI SW620 (Selectivity Index): SI = IC50 for normal cell line (HaCaT)/IC50 cancer cell line
How it was run: as §1

[7] = test system: HeLa (human cervical cancer) cells; test: MTT cytotoxicity assay, HeLa; assay type: cell-based; settings: for IC50: 72 h, read-out: IC50 HeLa; for SI HeLa (Selectivity Index): SI = IC50 for normal cell line (HaCaT)/IC50 cancer cell line
How it was run: as §1

[8] = test system: interleukin-6 (IL-6) release, HTB-140 cells; test: IL-6 level by ELISA, HTB-140; assay type: cell-based, human; settings: HTB-140, IC50 dose, 72 h
How it was run: as §2

[9] = test system: SW620 cells; test: Apoptosis, Annexin V-FITC/7-AAD flow cytometry, SW620; assay type: cell-based, human; settings: SW620, 4 µM, 4 h
How it was run: as §3

[10] = test system: HeLa cells; test: Apoptosis, Annexin V-FITC/7-AAD flow cytometry, HeLa; assay type: cell-based, human; settings: 4 µM, 4 h
How it was run: as §3

[11] = test system: HaCaT cells; test: Apoptosis, Annexin V-FITC/7-AAD flow cytometry, HaCaT; assay type: cell-based, human; settings: 4 µM, 4 h
How it was run: as §3

[12] = test system: HTB-140 cells; test: Apoptosis, Annexin V-FITC/7-AAD flow cytometry, HTB-140; assay type: cell-based, human
How it was run: as §3

[13] = test system: interleukin-6 (IL-6) release, HeLa cells; test: IL-6 level by ELISA, HeLa; assay type: cell-based, human; settings: IC50 dose, 72 h
How it was run: as §2

[14] = test system: interleukin-6 (IL-6) release, A549 cells; test: IL-6 level by ELISA, A549; assay type: cell-based, human; settings: A549, IC50 dose, 72 h
How it was run: as §2

[15] = test system: HaCaT cells; test: LDH release assay, HaCaT; assay type: cell-based, human; settings: 25 µM, 72 h
[16] = test system: HTB-140 cells; test: LDH release assay, HTB-140; assay type: cell-based, human; settings: 25 µM, 72 h
[17] = Homo sapiens, SW-620, 72 h, read-out: IC50 SW620, MTT, 72 h, mean SD
[18] = read-out: IC50 SW620, MTT, 72 h, mean SD
[19] = HTB-140, IC50 concentration, 72 h

| Compound | IC50 ([1]; Homo sapiens) | SI HTB-140 (Selectivity Index) [1] | IC50 ([2]; Homo sapiens, A549, 72 h) | SI A549 (Selectivity Index) [2] | IC50 ([3]; Homo sapiens, HaCaT) | IC50 [6, 17] | SI SW620 (Selectivity Index) [6] | IC50 ([7]; Homo sapiens, HeLa) | SI HeLa (Selectivity Index) [7] | also measured |
| --- | --- | --- | --- | --- | --- | --- | --- | --- | --- | --- |
| CCc1cc(=O)c2c(OCC(O)CNC(C)C)c3ccoc3c(OC)c2o1 (stereo not shown) [Compound 4, 7-ethyl-9-methoxy-4-{2-hydroxy-3-[(propan-2-yl)amino]propoxy}-5H-furo[3,2-g][1]benzopyran-5-one] | 18.2 ± 3.6 µM | 2.32 | 32.3 ± 7.9 µM | 1.31 | 42.3 ± 7.9 µM | 11.4 to 11.5 µM | 3.68 | 27.4 ± 6.5 µM | 1.54 | reduction of IL-6 secretion vs control [4]: around 50%; cells in late apoptosis or necrosis [5]: 55.6%; IC50 [6, 18]: 11.5 ± 6.6 µM; reduction of IL-6 release vs control [8]: strongest effect |
| N.N.[Cl][Pt][Cl] [Ref 1, cisplatin, reference compound] |  |  |  |  |  |  |  |  |  | IC50 ([1]; MTT, mean SD): 1.4 ± 0.69 µM; IC50 ([2]; MTT, 72 h, mean SD): 2.7 ± 1.1 µM; IC50 ([3]; MTT, mean SD): 2.8 ± 1.1 µM; IC50 [6, 18]: 1.9 ± 0.9 µM; IC50 ([7]; MTT, mean SD): 1.8 ± 0.74 µM |
| CCc1cc(=O)c2c(O)c3ccoc3c(O)c2o1 [Compound 1, 7-ethyl-4,9-dihydroxy-5 H-furo[3,2-g][1]benzopyran-5-one] | 30.4 ± 8.7 µM | 1.64 | 39.8 ± 7.9 µM | 1.25 | 49.8 ± 7.9 µM | 21.1 ± 4.4 µM | 2.36 | 41.5 ± 4.6 µM | 1.20 |  |
| CC[C@@]1(O)C(=O)OCc2c1cc1n(c2=O)Cc2cc3ccccc3nc2-1 [camptothecin] |  |  |  |  |  |  |  |  |  | apoptosis induction (positive control) [9]: induced apoptosis; apoptosis induction (positive control) [10]: induced apoptosis; apoptosis induction (positive control) ([5]; A549, 4 µM, 4 h): induced apoptosis; apoptosis induction (positive control) [11]: induced apoptosis; apoptosis induction (positive control) ([12]; HTB-140, 4 µM, 4 h): induced apoptosis |
| CCc1cc(=O)c2c(OCC(O)CN3CCOCC3)c3ccoc3c(OC)c2o1 (stereo not shown) [Compound 9, 7-ethyl-9-methoxy-4-[2-hydroxy-3-(morpholin-4-yl)propoxy]-5H-furo[3,2-g][1] benzopyran-5-one] | 23.4 ± 2.6 µM | 2.29 | 37.6 ± 7.3 µM | 1.43 | 53.6 ± 7.3 µM | 21.9 ± 4.3 µM | 2.45 | 29.5 ± 4.6 µM | 1.82 |  |
| CCc1cc(=O)c2c(OCC(O)CN(CC)CC)c3ccoc3c(OC)c2o1 (stereo not shown) [Compound 3, 7-ethyl-9-methoxy-4-[3-(diethylamino)-2-hydroxypropoxy]-5H-furo[3,2-g][1] benzopyran-5-one] | 30.1 ± 4.7 µM | 1.44 | 33.6 ± 4.1 µM | 1.29 | 43.3 ± 9.1 µM | 12.7 ± 5.1 µM | 3.41 | 34.2 ± 4.9 µM | 1.27 | inhibition of IL-6 release vs control [13]: 48% |
| CCc1cc(=O)c2c(O)c3ccoc3c(OC)c2o1 [Compound 2, 7-ethyl-4-hydroxy-9-methoxy-5H-furo[3,2-g][1]benzopyran-5-one] | 29.4 ± 3.4 µM | 1.58 | 36.5 ± 6.5 µM | 1.27 | 46.5 ± 8.5 µM | 17.4 ± 3.5 µM | 2.67 | 29.2 ± 3.9 µM | 1.59 | IL-6 release effect vs control [14]: 38%; LDH release [15]: 13.5%; LDH release [16]: 30.4%; cells in late apoptosis or necrosis [5]: 63.2%; cells in early apoptosis [12, 19]: 19.5%; cells in late apoptosis or necrosis [12, 19]: 20.8% |
| CCc1cc(=O)c2c(OCC(O)CN3CCCCC3)c3ccoc3c(OC)c2o1 (stereo not shown) [Compound 7, 7-ethyl-9-methoxy-4-[2-hydroxy-3-(piperidin-1-yl)propoxy]-5H-furo[3,2-g][1] benzopyran-5-one] | 32.5 ± 4.1 µM | 1.60 | 35.2 ± 6.3 µM | 1.47 | 51.9 ± 6.3 µM | 28.6 ± 5.5 µM | 1.81 | 32.3 ± 3.8 µM | 1.61 |  |
| CCc1cc(=O)c2c(OCC(O)CN3CCC(C)CC3)c3ccoc3c(OC)c2o1 (stereo not shown) [Compound 5, 7-ethyl-9-methoxy-4-[2-hydroxy-3-(4-methylpiperidin-1-yl)propoxy]-5H-furo[3,2-g][1]benzopyran-5-one] | 29.4 ± 4.9 µM | 1.49 | 43.8 ± 8.3 µM | 1.00 | 43.8 ± 8.3 µM | 26.3 ± 3.3 µM | 1.67 | 32.6 ± 3.7 µM | 1.34 |  |
| CCc1cc(=O)c2c(OCC(O)CNC(C)(C)C)c3ccoc3c(OC)c2o1 (stereo not shown) [Compound 8, 7-ethyl-9-methoxy-4-[3-(tert-butylamino)-2-hydroxypropoxy]-5H-furo[3,2-g][1] benzopyran-5-one] | 31.3 ± 2.6 µM | 1.47 | 38.4 ± 7.3 µM | 1.20 | 46.1 ± 7.3 µM | 26.3 ± 4.3 µM | 1.75 | 33.4 ± 4.6 µM | 1.38 |  |
| COc1cccc2c1C(=O)c1c(O)c3c(c(O)c1C2=O)C[C@@](O)(C(=O)CO)C[C@@H]3O[C@H]1C[C@H](N)[C@H](O)[C@H](C)O1 [Ref 2, doxorubicin, reference compound] | 0.5 ± 0.21 µM |  | 0.9 ± 0.19 µM |  |  | 0.7 ± 0.16 µM |  | 0.6 ± 0.14 µM |  |  |
